The source made the active and inactive calls. No cut-off for these calls is given here.

Heat shock protein beta-1 (Homo sapiens), sequence (P04792 whole entry): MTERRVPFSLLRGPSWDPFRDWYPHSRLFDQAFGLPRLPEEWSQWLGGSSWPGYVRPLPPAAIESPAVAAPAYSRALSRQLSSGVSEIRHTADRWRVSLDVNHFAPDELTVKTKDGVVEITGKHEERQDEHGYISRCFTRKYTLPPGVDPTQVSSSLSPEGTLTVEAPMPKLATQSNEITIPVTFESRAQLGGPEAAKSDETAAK

One assay addresses Heat shock protein beta-1 (Homo sapiens) (UniProt P04792). The experiment in a line: Inhibition of HSP27 (unknown origin) assessed as increase in DTT-induced insulin B chain aggregation at 5 uM incubated for 5 mins prior to DTT-treatment measured after 30 mins by spectrophotometric analysis relative to control.
Conditions: not given
With `Cc1ccc(C)c(COc2cc(NC(=O)C3CCCCC3)ccc2N(C)S(C)(=O)=O)c1`, the inhibition (usually the drop in the measured response relative to a control, in per cent) turned out to be 29%.

The next assay is filed under the species Bos taurus. The settings on record: 100 uM.
The compound `CS(=O)(=O)Nc1ccc([N+](=O)[O-])cc1Oc1ccccc1` [NIMESULIDE] yielded an inhibition of 14%.

For the next assay, the system named is SK-BR-3. The experiment in a line: Antiproliferative activity against human SKBR3 cells after 48 hrs by MTT assay. The class given is functional, cell-based. Conditions: SK-BR-3, 48 h. The essentials: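 MTT assay on SKBR-3 cells (RPMI 1640, 10% heat-inactivated FBS, 37 °C, 5% CO2), seeded 24 h before dosing, then exposed 48 h to a concentration series in DMSO (final ≤0.1%) with vehicle-matched controls. Afterwards 0.5 mg/mL MTT for 2 h, formazan dissolved in DMSO, A570 read, six replicates. IC50 from nonlinear regression.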
Take `CCCCCCOc1cc(NC(=O)c2ccc3c(c2)OCO3)ccc1N(C)S(C)(=O)=O`: the concentration for half-maximal inhibition (IC50) (as a rule, the concentration at which inhibition is half-maximal) stood at 28800 nM. Turning to `COc1ccc(C(=O)Nc2ccc(N(C)S(C)(=O)=O)c(OCc3cc(C(F)(F)F)ccc3C)c2)cc1OC`, half-maximal inhibition (IC50) required 16900 nM. As to `CCCCCCOc1cc(NC(=O)c2ccc3ccccc3c2)ccc1N(C)S(C)(=O)=O`, the midpoint of inhibition, the IC50, lay at 64300 nM.

As to `CCCCCCOc1cc(NC(=O)c2ccc(Br)cc2)ccc1N(C)S(C)(=O)=O`, the IC50 was 39900 nM. The compound `COc1ccc(OC)c(COc2cc(NC(=O)c3ccc(I)cc3)ccc2N(C)S(=O)(=O)C(F)(F)F)c1` yielded an IC50 of 510 nM. For the compound `COc1ccc(OC)c(COc2cc(NC(=O)c3ccc4c(c3)OCO4)ccc2N(C)S(C)(=O)=O)c1`, the IC50 was found to be 7.52 nM. Still for that read-out and setting: the result for `COc1ccc(C(=O)Nc2ccc(N(C)S(=O)(=O)C(F)(F)F)c(OCc3cc(C)ccc3C)c2)cc1` reads 5320 nM; that for `COc1ccc(OC)c(COc2cc(NC(=O)c3ccc4ccccc4c3)ccc2N(C)S(=O)(=O)C(F)(F)F)c1`, 200 nM; that for `COc1ccc(OC)c(COc2cc(NC(=O)c3ccc(Br)cc3)ccc2N(C)S(=O)(=O)C(F)(F)F)c1`, 470 nM. In turn, `Cc1ccc(C)c(COc2cc(NC(=O)c3ccc(I)cc3)ccc2N(C)S(=O)(=O)C(F)(F)F)c1` displayed an IC50 of 13500 nM.

Regarding `COc1ccc(C(=O)Nc2ccc(N(C)S(C)(=O)=O)c(OCc3cc(C(F)(F)F)ccc3C)c2)cc1`, the IC50 was determined as 2030 nM. Against the preceding compound, the IC50 is about 6.7-fold lower.

Compound `Cc1ccc(C(F)(F)F)cc1COc1cc(NC(=O)c2ccc3c(c2)OCO3)ccc1N(C)S(C)(=O)=O` displayed an IC50 of 14700 nM. The compound `COc1ccc(OC)c(COc2cc(NC(=O)c3ccc4c(c3)OCO4)ccc2N(C)S(=O)(=O)C(F)(F)F)c1` displayed an IC50 of 710 nM.

Take `CCCCCCOc1cc(NC(=O)c2ccc(OC)c(OC)c2)ccc1N(C)S(C)(=O)=O`: the IC50 is 100000 nM.

The compound `CCCCCCOc1cc(NC(=O)c2ccc(OC)cc2)ccc1N(C)S(C)(=O)=O` showed an IC50 of 20000 nM. Same read-out and setting: to `Cc1ccc(C(F)(F)F)cc1COc1cc(NC(=O)c2ccc(Br)cc2)ccc1N(C)S(C)(=O)=O` belongs 9490 nM; to `CS(=O)(=O)Nc1ccc([N+](=O)[O-])cc1Oc1ccccc1` [NIMESULIDE], 100000 nM; to `CN(c1ccc(NC(=O)c2ccc3ccccc3c2)cc1OCc1cc(Cl)ccc1Cl)S(C)(=O)=O`, 2210 nM. In turn, `COc1ccc(OC)c(COc2cc(NC(=O)c3ccc(Br)cc3)ccc2N(C)S(C)(=O)=O)c1` displayed an IC50 of 3.51 nM. Compound `CN(c1ccc(NC(=O)c2ccc3c(c2)OCO3)cc1OCc1cc(Cl)ccc1Cl)S(C)(=O)=O` came in with an IC50 of 2850 nM. Compound `COc1ccc(C(=O)Nc2ccc(N(C)S(C)(=O)=O)c(OCc3cc(Cl)ccc3Cl)c2)cc1OC` came in with an IC50 of 3730 nM. This IC50 and that of the compound before are within 1.5-fold of each other. Take `COc1ccc(OC)c(COc2cc(NC(=O)c3ccc4ccccc4c3)ccc2NS(C)(=O)=O)c1`: the IC50 came out at 13.3 nM. In turn, `Cc1ccc(C)c(COc2cc(NC(=O)c3ccc4c(c3)OCO4)ccc2N(C)S(=O)(=O)C(F)(F)F)c1` had an IC50 of 21800 nM. Compared with the last compound, the IC50 is about 1600-fold higher.

Turning to `Cc1ccc(C)c(COc2cc(NC(=O)c3ccc4ccccc4c3)ccc2N(C)S(=O)(=O)C(F)(F)F)c1`, the IC50 is 41400 nM. On the same count and under the same terms, to `COc1ccc(C(=O)Nc2ccc(NS(C)(=O)=O)c(OCc3cc(OC)ccc3OC)c2)cc1` belongs 13.4 nM.

For the compound `COc1ccc(OC)c(COc2cc(NC(=O)c3ccc(Br)cc3)ccc2NS(C)(=O)=O)c1`, 9.58 nM corresponded to half-maximal inhibition (IC50). Turning to `Cc1ccc(C)c(COc2cc(NC(=O)c3ccc(Br)cc3)ccc2N(C)S(=O)(=O)C(F)(F)F)c1`, the IC50 is 36400 nM. The same measure, in the same setting: to `Cc1ccc(C(F)(F)F)cc1COc1cc(NC(=O)c2ccc(I)cc2)ccc1N(C)S(C)(=O)=O` belongs 3500 nM. In turn, `CN(c1ccc(NC(=O)c2ccc(I)cc2)cc1OCc1cc(Cl)ccc1Cl)S(C)(=O)=O` gave an IC50 of 660 nM. Turning to `COc1ccc(OC)c(COc2cc(NC(=O)c3ccc4ccccc4c3)ccc2N(C)S(C)(=O)=O)c1`, the IC50 was found to be 16.6 nM. This IC50 is about 40-fold lower than that of the compound before.

Take `COc1ccc(C(=O)Nc2ccc(N(C)S(C)(=O)=O)c(OCc3cc(Cl)ccc3Cl)c2)cc1`: the midpoint of inhibition, the IC50, lay at 490 nM.

`COc1ccc(C(=O)Nc2ccc(N(C)S(=O)(=O)C(F)(F)F)c(OCc3cc(OC)ccc3OC)c2)cc1` yielded a half-maximal inhibitory concentration (IC50) of 110 nM. `Cc1ccc(C(F)(F)F)cc1COc1cc(NC(=O)c2ccc3ccccc3c2)ccc1N(C)S(C)(=O)=O`: 18400 nM corresponded to half-maximal inhibition (IC50). The same measure, in the same setting: the result for `COc1ccc(OC)c(COc2cc(NC(=O)c3ccc(OC)c(OC)c3)ccc2N(C)S(C)(=O)=O)c1` reads 2.61 nM; that for `COc1ccc(OC)c(COc2cc(NC(=O)c3ccc(OC)c(OC)c3)ccc2N(C)S(=O)(=O)C(F)(F)F)c1`, 550 nM; that for `COc1ccc(OC)c(COc2cc(NC(=O)c3ccc4c(c3)OCO4)ccc2NS(C)(=O)=O)c1`, 35.2 nM.

Turning to `COc1ccc(OC)c(COc2cc(NC(=O)c3ccc(I)cc3)ccc2NS(C)(=O)=O)c1`, the midpoint of inhibition, the IC50, lay at 11.8 nM. This IC50 lies about 3-fold lower than the previous one. Same read-out and setting: the result for `CCCCCCOc1cc(NC(=O)c2ccc(I)cc2)ccc1N(C)S(C)(=O)=O` reads 12700 nM; that for `COc1ccc(C(=O)Nc2ccc(N(C)S(=O)(=O)C(F)(F)F)c(OCc3cc(C)ccc3C)c2)cc1OC`, 39300 nM. Take `CN(c1ccc(NC(=O)c2ccc(Br)cc2)cc1OCc1cc(Cl)ccc1Cl)S(C)(=O)=O`: the midpoint of inhibition, the IC50, lay at 2290 nM. `COc1ccc(OC)c(COc2cc(NC(=O)c3ccc(OC)c(OC)c3)ccc2NS(C)(=O)=O)c1` returned an IC50 of 11 nM.

Another assay addresses Heat shock protein beta-1 (Homo sapiens) (UniProt P04792). The experiment in a line: Inhibition of HSP27 (unknown origin) assessed as increase in DTT-induced insulin B chain aggregation at 10 uM incubated for 5 mins prior to DTT-treatment measured after 30 mins by spectrophotometric analysis relative to control.
Conditions: not given
As for `Cc1ccc(C)c(COc2cc(NC(=O)c3ccc(I)cc3)ccc2N(C)S(C)(=O)=O)c1`, the inhibition was determined as 28%.

As to `CS(=O)(=O)Nc1ccc([N+](=O)[O-])cc1Oc1ccccc1` [NIMESULIDE], the inhibition entry is “inactive”.

As to `COc1ccc(C(=O)Nc2ccc(N(C)S(C)(=O)=O)c(OCc3cc(C)ccc3C)c2)cc1`, the inhibition turned out to be 30%.

Source of the values: ChEMBL document CHEMBL2396529, “Synthesis and anticancer mechanism investigation of dual Hsp27 and tubulin inhibitors” (J Med Chem, 2013).
